Values after ≈ are worked out from the molar mass of the structure shown.
Assays:
[1] = Half-life upon exposure to human plasma; format: ADME, organism-based
Procedure, shortened: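 Pooled heparinized human plasma (10 donors) or 100 mM potassium phosphate pH 7.4 buffer (n = 3 each), spiked to final 25 μM compound from acetonitrile stock. Incubated at 37 °C for 1–3 h with regular sampling. Protein precipitated with acetonitrile, then LC quantification against a 0.05–40 μg/mL standard curve. Half-life by linear regression of mean concentration-time data.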

Caco-2 = details: Homo sapiens
[2] = Compound was tested in vitro for loss of compound after 30 min exposure to liver microsomes of dog at 25 uM concentration; format: ADME, organism-based, Canis lupus familiaris; details: read-out: Metabolism
Procedure, shortened: (§1)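 Pooled liver microsomes (dog, monkey or human; 1 mg/mL, 6–8 livers) with 2 mM NADPH in 100 mM potassium phosphate, pH 7.4, preincubated 1 min at 37 °C. Started with 25 μM compound, run 30 min, quenched with acetonitrile. Time-zero controls quenched before compound addition. Remaining compound by reversed-phase HPLC at 215 nm. Reported as % metabolized.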

[3] = Compound was tested for human plasma protein binding; format: ADME, cell-free
Procedure, shortened: (§2)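 Ultrafiltration binding. Compound added from 1 mM and 0.1 mM stocks into heparinized dog or human plasma or pH 7.4 phosphate buffer, giving final 1 and 10 μM. Incubated 1 h at 37 °C, then centrifugal ultrafiltration. Filtrate and whole plasma quantified by LCMS with internal standard. % free = filtrate/whole plasma × 100. Three replicates per species per concentration.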

[4] = Compound was tested in vitro for loss of compound after 4 hours exposure to hepatocytes of monkey at 25 uM concentration; format: ADME, cell-based, Hepatocyte; details: simiiformes, read-out: Metabolism
[5] = Thermodynamic aqueous solubility was determined; format: physicochemical; details: buffer
Procedure, shortened: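 1–2 mg compound stirred in 1 mL of pH 7.0, 50 mM phosphate buffer at room temperature for 4 h. Filtered through a 0.45 μm filter. Filtrate concentration determined by HPLC against a standard of known concentration.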

[6] = Compound was tested in vitro for loss of compound after 4 hours exposure to hepatocytes of dog at 25 uM concentration; format: ADME, organism-based, Canis lupus familiaris, Hepatocyte; details: read-out: Metabolism
Enterovirus [7] = assay: In vitro anti-rhinoviral activity against human rhinovirus serotypes 2,3,9,14,16,25 and 39; format: functional, organism-based
[8] = Compound was tested in vitro for loss of compound after 4 hours exposure to hepatocytes of human at 25 uM concentration; format: ADME, organism-based, Hepatocyte; details: read-out: Metabolism
Canis familiaris = organism: Canis familiaris; assay: Compound was tested for plasma protein binding of dog; format: ADME, organism-based, Canis lupus familiaris; procedure, shortened: as §2
[9] = Compound was tested for plasma concentration in dogs 7 hours after oral administration (30 mg/kg) in experiment 2; format: ADME, organism-based, Canis lupus familiaris; details: dog
Procedure, shortened: (§3)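 Male beagle dogs (BW ~9.3 kg, n = 3), single oral dose of 30 mg/kg. Vehicle was 80:20 propylene glycol:sterile water (15.0 mg/mL) or, in some studies, a 0.5% carboxymethyl cellulose suspension. Blood sampled up to 24 h. Plasma level at 7 h determined by LCMS. Noncompartmental analysis of individual concentration-time profiles.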

[10] = Compound was tested for plasma concentration in CM-monkeys 7 hours after oral administration (50 mg/kg); format: ADME, organism-based, Macaca fascicularis; details: cynomolgus monkey
Procedure, shortened: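 Male CM-monkeys (BW ~3.9 kg, n = 3), single oral dose of 50 mg/kg in 80:20 propylene glycol:sterile water at 15.0 mg/mL. Blood sampled periodically up to 24 h post-dose. Plasma concentration at 7 h measured by LCMS. Parameters from noncompartmental analysis of individual concentration-time data.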

[11] = Compound was tested for plasma concentration in dogs 7 hours after oral administration (30 mg/kg) in experiment 1; format: ADME, organism-based, Canis lupus familiaris; details: dog; procedure, shortened: as §3
[12] = Compound was tested in vitro for loss of compound after 30 min exposure to liver microsomes of human at 25 uM concentration; format: ADME, organism-based; details: read-out: Metabolism; procedure, shortened: as §1
[13] = molecular target: T1, Human rhinovirus A protease (Human rhinovirus sp.) (UniProt Q4U254);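 also: inhibition of the human rhinovirus 3C protease enzyme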
T1 sequence (whole entry): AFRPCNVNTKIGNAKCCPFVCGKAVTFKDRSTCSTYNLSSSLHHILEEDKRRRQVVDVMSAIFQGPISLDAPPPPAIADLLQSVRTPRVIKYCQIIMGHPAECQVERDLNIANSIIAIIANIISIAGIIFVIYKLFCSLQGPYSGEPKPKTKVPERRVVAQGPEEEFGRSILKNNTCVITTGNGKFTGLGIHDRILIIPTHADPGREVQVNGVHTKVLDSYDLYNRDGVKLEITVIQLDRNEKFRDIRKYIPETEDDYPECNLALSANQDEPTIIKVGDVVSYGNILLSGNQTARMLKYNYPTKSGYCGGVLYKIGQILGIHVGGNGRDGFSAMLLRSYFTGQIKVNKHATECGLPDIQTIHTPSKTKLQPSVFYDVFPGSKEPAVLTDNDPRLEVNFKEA

[14] = Compound was tested for plasma concentration in dogs 7 hours after oral administration (30 mg/kg); format: ADME, organism-based, Canis lupus familiaris; details: dog; procedure, shortened: as §3
[15] = Compound was tested in vitro for loss of compound after 2 hours exposure to hepatocytes of dog at 25 uM concentration; format: ADME, organism-based, Canis lupus familiaris, Hepatocyte; details: read-out: Metabolism
[16] = Compound was tested in vitro for loss of compound after 30 min exposure to liver microsomes of monkey at 25 uM concentration; format: ADME, Microsome; details: simiiformes, read-out: Metabolism; procedure, shortened: as §1
[17] = Compound was tested in vitro for loss of compound after 2 hours exposure to hepatocytes of human at 25 uM concentration; format: ADME, organism-based, Hepatocyte; details: read-out: Metabolism
[18] = Compound was tested in vitro for loss of compound after 2 hours exposure to hepatocytes of monkey at 25 uM concentration; format: ADME, cell-based, Hepatocyte; details: simiiformes, read-out: Metabolism
[19] = Compound was tested in vitro for loss of compound after 2 hours exposure to hepatocytes of monkey at 5 uM concentration; format: ADME, cell-based, Hepatocyte; details: simiiformes, read-out: Metabolism
Enterovirus [20] = assay: In vitro antirhinoviral activity against human rhinovirus serotypes 2, 3, 9, 14, 16 and 39 (mean)
Enterovirus [21] = assay: In vitro antirhinoviral activity mean against human rhinovirus serotypes 2, 3, 9, 14, 16 and 25

SMILES | half-life [1] | Papp (Caco-2) | metabolised at 0.5 h, 25 µM [2] | solubility thermodynamic [5] | EC50 (Enterovirus [7]) | metabolised at 0.5 h, 25 µM [12] | K obs / 1 [13] | also measured
Cc1cc(C(=O)Nc2cccn([C@@H](Cc3ccc(F)c(F)c3)C(=O)N[C@H](/C=C/C(=O)OC(C)C)C[C@@H]3CCNC3=O)c2=O)no1 | 582 min | 36 10e-6 cm s-1 | 57% | 21 µg/mL (≈ 33.6 µM) | 78 nM | 56% | – | Free [3]: 9%; metabolised at 4 h, 25 µM [4]: 92%; metabolised at 4 h, 25 µM [6]: 16%; metabolised at 4 h, 25 µM [8]: 87%; Free (Canis familiaris): 19%; concentration at 7 h [9]: 959 nM; concentration at 7 h [10]: 12 nM; concentration at 7 h [11]: 815 nM
Cc1cc(CCCOc2c(C)cc(-c3noc(C(F)(F)F)n3)cc2C)on1 [PLECONARIL] | – | – | – | – | 136 nM | – | – | –
C#CC[C@@H](C(=O)N[C@H](/C=C/C(=O)OC1CCC1)C[C@@H]1CCNC1=O)n1cccc(NC(=O)c2cc(C)on2)c1=O | 198 min | 14 10e-6 cm s-1 | 53% | 25 µg/mL (≈ 45.5 µM) | 90 nM | 52% | 207000 M⁻¹ s⁻¹ | concentration at 7 h [14]: 73 nM
C#CC[C@@H](C(=O)N[C@H](/C=C/C(=O)OCC)C[C@@H]1CCNC1=O)n1cccc(NC(=O)c2cc(C)on2)c1=O [IMOCITRELVIR] | 396 min | 6 10e-6 cm s-1 | 45% | 377 µg/mL (≈ 720 µM) | 58 nM | 40% | 223000 M⁻¹ s⁻¹ | metabolised at 2 h, 25 µM [15]: 12%; metabolised at 0.5 h, 25 µM [16]: 55%; metabolised at 2 h, 25 µM [17]: 85%; metabolised at 2 h, 25 µM [18]: 79%; Free [3]: 34%; concentration at 7 h [14]: 248 nM; Free (Canis familiaris): 54%; concentration at 7 h [10]: 57 nM
CCOC(=O)/C=C/[C@H](C[C@@H]1CCNC1=O)NC(=O)[C@H](CC)n1cccc(NC(=O)c2cc(C)on2)c1=O | 336 min | 5 10e-6 cm s-1 | 37% | 38 µg/mL (≈ 74 µM) | 47 nM | 61% | 170000 M⁻¹ s⁻¹ | metabolised at 2 h, 25 µM [15]: 14%; metabolised at 0.5 h, 25 µM [16]: 61%; metabolised at 2 h, 25 µM [17]: 82%; metabolised at 2 h, 5 µM [19]: 76%; concentration at 7 h [9]: < 10 nM; concentration at 7 h [10]: 896 nM; concentration at 7 h [11]: 682 nM
CC[C@@H](C(=O)N[C@H](/C=C/C(=O)OC(C)(C)C)C[C@@H]1CCNC1=O)n1cccc(NC(=O)c2cc(C)on2)c1=O | – | – | – | – | 405 nM | – | 45100 M⁻¹ s⁻¹ | –
CCOC(=O)c1ccc(OCCC2CCN(c3ccc(C)nn3)CC2)cc1 [PIRODAVIR] | – | – | – | – | – | – | – | EC50 (Enterovirus [20]): 31 nM
C#CC[C@@H](C(=O)N[C@H](/C=C/C(=O)OC(C)C)C[C@@H]1CCNC1=O)n1cccc(NC(=O)c2cc(C)on2)c1=O | – | – | – | – | – | – | 100000 M⁻¹ s⁻¹ | EC50 (Enterovirus [21]): 174 nM
C#CC[C@@H](C(=O)N[C@H](/C=C/C(=O)OCC(C)(C)C)C[C@@H]1CCNC1=O)n1cccc(NC(=O)c2cc(C)on2)c1=O | – | – | – | – | 276 nM | – | 128000 M⁻¹ s⁻¹ | –
CC[C@@H](C(=O)N[C@H](/C=C/C(=O)OC1CCC1)C[C@@H]1CCNC1=O)n1cccc(NC(=O)c2cc(C)on2)c1=O | 552 min | 10 10e-6 cm s-1 | 46% | 192 µg/mL (≈ 356 µM) | 76 nM | 49% | 170000 M⁻¹ s⁻¹ | Free [3]: 33%; concentration at 7 h [14]: 222 nM; Free (Canis familiaris): 42%
CCOC(=O)/C=C/[C@H](C[C@@H]1CCNC1=O)NC(=O)[C@H](Cc1ccc(F)c(F)c1)n1cccc(NC(=O)c2cc(C)on2)c1=O | 84 min | 35 10e-6 cm s-1 | 57% | 25 µg/mL (≈ 40.9 µM) | 11 nM | 81% | – | metabolised at 2 h, 25 µM [17]: 94%

From ChEMBL document CHEMBL1145131, “Structure-based design, synthesis, and biological evaluation of irreversible human rhinovirus 3C protease inhibitors. 8. Pharmacological optimization of orally bioavailable 2-pyridone-containing peptidomimetics” (J Med Chem, 2003)
